Measurements from ChEMBL document CHEMBL1781959, “Synthesis and in vitro antitumor activity of substituted quinazoline and quinoxaline derivatives: search for anticancer agent” (Eur J Med Chem, 2011).

Key:
Type in all cases: functional
[1] = tested on: SF-539; assay: Anticancer activity against human SF539 cells assessed as cell growth promotion at 10^-5 M after 48 hrs by SRB assay relative to control
[2] = tested on: SNB-19; assay: Anticancer activity against human SNB19 cells assessed as cell growth promotion at 10^-5 M after 48 hrs by SRB assay relative to control
[3] = tested on: LOX IMVI; assay: Anticancer activity against human LOXIMVI cells assessed as cell growth promotion at 10^-5 M after 48 hrs by SRB assay relative to control
[4] = tested on: CCRF-CEM; assay: Anticancer activity against human CCRF-CEM cells assessed as cell growth promotion at 10^-5 M after 48 hrs by SRB assay relative to control
[5] = tested on: M14; assay: Anticancer activity against human M14 cells assessed as cell growth promotion at 10^-5 M after 48 hrs by SRB assay relative to control
[6] = tested on: MDA-MB-435; assay: Anticancer activity against human MDA-MB-435 cells assessed as cell growth promotion at 10^-5 M after 48 hrs by SRB assay relative to control
[7] = tested on: SK-MEL-28; assay: Anticancer activity against human SK-MEL-28 cells assessed as cell growth promotion at 10^-5 M after 48 hrs by SRB assay relative to control
[8] = tested on: SK-MEL-5; assay: Anticancer activity against human SK-MEL-5 cells assessed as cell growth promotion at 10^-5 M after 48 hrs by SRB assay relative to control
[9] = tested on: UACC-257; assay: Anticancer activity against human UACC257 cells assessed as cell growth promotion at 10^-5 M after 48 hrs by SRB assay relative to control
[10] = tested on: UACC-62; assay: Anticancer activity against human UACC62 cells assessed as cell growth promotion at 10^-5 M after 48 hrs by SRB assay relative to control
[11] = tested on: OVCAR-3; assay: Anticancer activity against human OVCAR3 cells assessed as cell growth promotion at 10^-5 M after 48 hrs by SRB assay relative to control
[12] = tested on: OVCAR-5; assay: Anticancer activity against human OVCAR5 cells assessed as cell growth promotion at 10^-5 M after 48 hrs by SRB assay relative to control
[13] = tested on: OVCAR-8; assay: Anticancer activity against human OVCAR8 cells assessed as cell growth promotion at 10^-5 M after 48 hrs by SRB assay relative to control
[14] = tested on: NCI/ADR-RES; assay: Anticancer activity against human NCI/ADR-RES cells assessed as cell growth promotion at 10^-5 M after 48 hrs by SRB assay relative to control
[15] = tested on: SK-OV-3; assay: Anticancer activity against human SKOV3 cells assessed as cell growth promotion at 10^-5 M after 48 hrs by SRB assay relative to control
[16] = tested on: A498; assay: Anticancer activity against human A498 cells assessed as cell growth promotion at 10^-5 M after 48 hrs by SRB assay relative to control
[17] = tested on: ACHN; assay: Anticancer activity against human ACHN cells assessed as cell growth promotion at 10^-5 M after 48 hrs by SRB assay relative to control
[18] = tested on: TK-10; assay: Anticancer activity against human TK10 cells assessed as cell growth promotion at 10^-5 M after 48 hrs by SRB assay relative to control
[19] = tested on: UO-31; assay: Anticancer activity against human UO31 cells assessed as cell growth promotion at 10^-5 M after 48 hrs by SRB assay relative to control
[20] = tested on: PC-3; assay: Anticancer activity against human PC3 cells assessed as cell growth promotion at 10^-5 M after 48 hrs by SRB assay relative to control
[21] = tested on: MCF7; assay: Anticancer activity against human MCF7 cells assessed as cell growth promotion at 10^-5 M after 48 hrs by SRB assay relative to control
[22] = tested on: HL-60(TB); assay: Anticancer activity against human HL-60(TB) cells assessed as cell growth promotion at 10^-5 M after 48 hrs by SRB assay relative to control
In short: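 NCI-60 single-dose screen: compound at 10^-5 M, 48 h at 37 °C, 5% CO2; cells grown in RPMI 1640 with 5% FBS and 2 mM L-glutamine, pre-incubated 24 h before dosing. Adherent cells fixed with cold TCA; endpoint is sulforhodamine B protein staining. Percent growth of treated cells is reported relative to untreated control.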

[23] = tested on: K562; assay: Anticancer activity against human K562 cells assessed as cell growth promotion at 10^-5 M after 48 hrs by SRB assay relative to control
[24] = tested on: MOLT-4; assay: Anticancer activity against human MOLT4 cells assessed as cell growth promotion at 10^-5 M after 48 hrs by SRB assay relative to control
[25] = Anticancer activity against human Hs 578T cells assessed as cell growth promotion at 10^-5 M after 48 hrs by SRB assay relative to control
[26] = tested on: T47D; assay: Anticancer activity against human T47D cells assessed as cell growth promotion at 10^-5 M after 48 hrs by SRB assay relative to control
[27] = tested on: MDA-MB-468; assay: Anticancer activity against human MDA-MB-468 cells assessed as cell growth promotion at 10^-5 M after 48 hrs by SRB assay relative to control
[28] = tested on: A549; assay: Anticancer activity against human A549 cells assessed as cell growth promotion at 10^-5 M after 48 hrs by SRB assay relative to control
[29] = tested on: HOP-62; assay: Anticancer activity against human HOP62 cells assessed as cell growth promotion at 10^-5 M after 48 hrs by SRB assay relative to control
[30] = tested on: NCI-H226; assay: Anticancer activity against human NCI-H226 cells assessed as cell growth promotion at 10^-5 M after 48 hrs by SRB assay relative to control
[31] = tested on: NCI-H23; assay: Anticancer activity against human NCI-H23 cells assessed as cell growth promotion at 10^-5 M after 48 hrs by SRB assay relative to control
[32] = tested on: NCI-H322M; assay: Anticancer activity against human NCI-H322M cells assessed as cell growth promotion at 10^-5 M after 48 hrs by SRB assay relative to control
[33] = tested on: NCI-H460; assay: Anticancer activity against human NCI-H460 cells assessed as cell growth promotion at 10^-5 M after 48 hrs by SRB assay relative to control
[34] = tested on: COLO 205; assay: Anticancer activity against human COLO205 cells assessed as cell growth promotion at 10^-5 M after 48 hrs by SRB assay relative to control
[35] = tested on: HCT-116; assay: Anticancer activity against human HCT116 cells assessed as cell growth promotion at 10^-5 M after 48 hrs by SRB assay relative to control
[36] = tested on: HCT-15; assay: Anticancer activity against human HCT15 cells assessed as cell growth promotion at 10^-5 M after 48 hrs by SRB assay relative to control
[37] = tested on: HT-29; assay: Anticancer activity against human HT-29 cells assessed as cell growth promotion at 10^-5 M after 48 hrs by SRB assay relative to control
[38] = tested on: KM12; assay: Anticancer activity against human KM12 cells assessed as cell growth promotion at 10^-5 M after 48 hrs by SRB assay relative to control

COc1ccc(OC)c(/C=C/c2nc3ccccc3nc2SCc2nc3ccccc3[nH]2)c1
Activity [1]: 94.92%
Activity [2]: 98.9%
Activity [3]: 93.9%
Activity [4]: 81.59%
Activity [5]: 99.58%
Activity [6]: 105%
Activity [7]: 118%
Activity [8]: 75.46%
Activity [9]: 111%
Activity [10]: 80.62%
Activity [11]: 107%
Activity [12]: 101%
Activity [13]: 92.09%
Activity [14]: 95.82%
Activity [15]: 85.7%
Activity [16]: 95.89%
Activity [17]: 94.36%
Activity [18]: 56.15%
Activity [19]: 60.33%
Activity [20]: 113%
Activity [21]: 82.73%
Activity [22]: 91.21%
Activity [23]: 90.78%
Activity [24]: 69.92%
Activity [25]: 87.08%
Activity [26]: 63.43%
Activity [27]: 98.24%
Activity [28]: 90.64%
Activity [29]: 87.33%
Activity [30]: 87.18%
Activity [31]: 92.16%
Activity [32]: 94.87%
Activity [33]: 94.48%
Activity [34]: 104%
Activity [35]: 73.92%
Activity [36]: 103%
Activity [37]: 80.4%
Activity [38]: 97.42%
